Source: ChEMBL document CHEMBL2177091, “Spirocyclic sulfamides as β-secretase 1 (BACE-1) inhibitors for the treatment of Alzheimer's disease: utilization of structure based drug design, WaterMap, and CNS penetration studies to identify centrally efficacious inhibitors” (J Med Chem, 2012)

Tests used:
in vitro = conditions: human, liver microsomes
[1] = Intrinsic clearance in rat liver microsomes; format: ADME, Microsome; conditions: read-out: CLH
Plasma = test: Fraction unbound in FVB/N mouse plasma at 1 uM after 6 hrs by equilibrium dialysis; format: ADME, cell-free
[2] = Ratio of drug uptake in brain to plasma in FVB/N mouse at 10 mg/kg, sc after 60 mins; format: ADME, organism-based; set-up: dose 10 mg/kg, route subcutaneous; conditions: brain and plasma, read-out: BPR
In short: (§1)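 Mice dosed 10 mg/kg subcutaneously; plasma and brain exposures taken at 60 min. Unbound fractions determined by equilibrium dialysis.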

[3] = Ratio of free drug concentration in brain to free drug concentration in plasma in FVB/N mouse at 10 mg/kg, sc after 60 mins; format: ADME, organism-based; set-up: dose 10 mg/kg, route subcutaneous; conditions: brain and plasma (free concentrations), read-out: K(p,uu,brain)
In short: as §1

CLint scaled (in vitro) [mL/min/kg]	CLint scaled [1] [mL/min/kg]	Cp(f) (Plasma)	Kp at 1 h [2]	Kp uu at 1 h [3]	Structure (SMILES)
173	–	–	–	–	C[C@H]1C[C@]2(CCN1Cc1ccc(O)c(Cl)c1)CN(C)S(=O)(=O)N2c1cccc(F)c1
79.9	–	–	–	–	CCOc1cc(CN2CC[C@@]3(C[C@@H]2C)CN(C)S(=O)(=O)N3c2cccc(F)c2)ccc1O
15.4	59.7	0.17	0.35	0.27	CC(C)Oc1cc(CN2CC[C@@]3(C[C@@H]2C)CN(C)S(=O)(=O)N3c2cccc(F)c2)ccc1O
> 19	> 65.5	0.036	0.97	0.65	CC(C)Oc1cccc(CN2CC[C@@]3(C[C@@H]2C)CN(C)S(=O)(=O)N3c2cccc(F)c2)c1
> 300	–	–	–	–	CC(=O)Nc1ccc(CN2CC[C@@]3(C[C@@H]2C)CN(C)S(=O)(=O)N3c2cccc(F)c2)cc1
175	–	–	–	–	C[C@H]1C[C@]2(CCN1Cc1ccc3[nH]ccc3c1)CN(C)S(=O)(=O)N2c1cccc(F)c1
74.2	–	–	–	–	CCc1n[nH]c2ccc(CN3CC[C@@]4(C[C@@H]3C)CN(C)S(=O)(=O)N4c3cccc(F)c3)cc12
152	–	–	–	–	C[C@H]1C[C@]2(CCN1Cc1ccc(O)cc1)CN(C)S(=O)(=O)N2c1cccc(F)c1
> 19	> 65.5	0.041	0.67	0.22	CC(C)Oc1cccc(CN2CC[C@]3(CNS(=O)(=O)N3c3cccc(F)c3)C[C@@H]2C)c1
